# Beta apoptosis: beta cell apoptosis inhibition. INS-1E cytokine-induced death, ATP luminescence, 48 h; percent of positive-control rescue, neutral wells zero. protection from apoptosis, % (concentration not given with the values). 0.8% of 300,000 active. AID 435005;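 active = Every replicate reaches about 75%, or at least half do and their mean reaches it too, limit read from the data; inconclusive = At least half of replicates reach the limit but their mean does not; inactive = Under half of replicates reach the limit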;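 also: 0% = cytokine-treated negative control wells and 100% = positive control rescue; higher means more ATP so stronger rescue from cytokine killing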
# CSC inhib: blocks cancer stem cells. cancer stem cell-like cells viability, luminescence. 1.1% of 300,000 active. AID 2717. inhibition, % at 7.5 µM; in the data active = inhibition above about 75%; inconclusive = no clear call, values can overlap the other calls; tested in HMLE shEcad cells
# PfHsp90 set2: growth inhibition of yeast expressing Plasmodium Hsp90; S. cerevisiae expressing PfHsp90, BacTiter-Glo ATP, 48 h; yeast lacking PDR1 and PDR3 efflux regulators; inhibition, % at 9.4 µM; 0.32% of 310,000 active;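 active = every replicate shows inhibition above about 80%, whatever the replicate mean, limit read from the data; inconclusive = mean inhibition reaches the set limit but some replicate falls short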;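 also: 0% = DMSO neutral controls and 100% = 20 µM radicicol positive controls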
# SKKanGAS inh: inhibitors of SKKanGAS S. pyogenes growth in kanamycin (SK-promoter or general growth effect); inhibition, % at 7.5 µM; 1.3% of 300,000 active; BacTiter-Glo, 6 h;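 active = mean replicate score, as percent of positive control median, at least 50; inconclusive = mean below 50 but one replicate at or above 50; inactive = mean and every replicate below 50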;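 also: strain carries kanamycin resistance gene driven by streptokinase promoter and grows in 40 µg/ml kanamycin; loss of luminescence reflects streptokinase promoter inhibition or plain growth inhibition; 0% = median of DMSO wells and 100% = positive control at its reference dose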
# HIF activator: HIF pathway transcriptional activation | U2OS HRE-luciferase reporter, luminescence; normalized: DMSO 0%, desferrioxamine 100% | activation, % at 7.5 µM (by protocol) | 0.32% of 300,000 active | AID 1910;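 active = mean activation of at least 10% of the iron chelator positive control signal, with at least half of replicates also reaching 10%; inconclusive = mean and replicate majority disagree about reaching 10%; inactive = mean and most replicates under 10%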
# T cruzi repl: blocks replication of Trypanosoma cruzi; 1.4% of 300,000 active; inhibition, % (test concentration not listed); AID 1885; T. cruzi beta-gal in NIH3T3, luminescence, 90 h;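 active = mean inhibition across valid replicates above about 55%, limit read from the data; inconclusive = mean below that limit but half or more replicates reach it; inactive = mean below it, under half of replicates reach it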;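 also: signal also drops with host cell toxicity which is not excluded here; 0% = plate median of DMSO wells and 100% = zero luminescence signal; higher percent means less beta-gal luminescence so fewer parasites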
#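 System: Mouse NIH/3T3 fibroblasts infected with β-gal-expressing T. cruzi Tulahuen C4 | Quantity: NIH/3T3 cells, 5,000 per well | Reagent: 5000 reporter trypomastigotes per well | Dosing: Compound pinned at 50 nL/well, DMSO | Schedule: 3 h host attachment, then at least 90 h co-culture | Detection: GalScreen luminescence, 60 min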
# Numbers without * were called inactive; ? = inconclusive; . = no result given; + = active, no number. Shown are actives, neighbours in structure and some others; about 3.6% of the full set was active somewhere.
SMILES,Beta apoptosis,CSC inhib,PfHsp90 set2,SKKanGAS inh,HIF activator,T cruzi repl
CCC1(CC)NC(=O)N(CC(=O)OCC(=O)Nc2ccc(OC(F)(F)F)cc2)C1=O,-5,.,.,.,.,.
Cc1cc(OCCn2cnc3ccccc3c2=O)ccc1[N+](=O)[O-],7,-5,3,-1,1,4
COC(=O)C1CCN(C(=O)C2CC(=O)N(c3ccc(C)c(Cl)c3)C2)CC1 (centres undefined),.,.,-8,.,.,.
O=[N+]([O-])c1ccc(S(=O)(=O)c2cccc(C(F)(F)F)c2)nc1,57,6,81*,6,3,66*
O=C1C2CC=CCC2C(=O)N1c1ccc(NCCc2ccccc2F)c([N+](=O)[O-])c1 (centres undefined),0,-10,3,-26,1,18
CC(=O)c1cccc(Nc2cc(C)nc3c(C)cc(C)cc23)c1,18,1,17,-11,-5,56*
COc1cc(CN2CCCC(C(=O)c3ccccc3SC)C2)cc(OC)c1 (centres undefined),-2,19,1,-14,0,68*
COc1ncnc2c1oc1nc(CC(C)C)c3c(c12)CCCC3,.,.,0,.,.,.
O=C(NNC(=O)c1cccc2ccccc12)c1ccc(Br)cc1,.,.,-7,.,.,.
Cc1cc(C)cc(NS(=O)(=O)c2ccc3[nH]cc(C(=O)NCc4ccco4)c(=O)c3c2)c1,25,99*,-3,5,-2,-1
CCCCC(=O)N1CCN(c2nc3ccc(OCC)cc3s2)CC1,.,-2,11,-7,1,-24
Cc1ccccc1Oc1nc(-c2ccccn2)nc2ccccc12,88*,8,-7,104*,3,16
CCOC(=O)C1(Cc2cccc(Cl)c2)CCCN(C(=O)c2cccc(C)n2)C1 (centres undefined),-7,-7,-1,-7,-1,14
COc1ccc(OC)c(Nc2nc(N(C)c3ccccc3)nc(N)c2[N+](=O)[O-])c1,20,43,22,17,-1,69*
CCOC(=O)[C@@H]1CSCCS(=O)(=O)N1Cc1ccccc1Br,.,.,-10,.,.,.
CCC(C)Nc1nc(N)c([N+](=O)[O-])c(Nc2ccccc2OC)n1 (centres undefined),-4,27,-80,2,0,16
COc1ccc(-c2nnc(NC(=O)c3ccc(S(=O)(=O)N4CCc5ccccc5C4)cc3)o2)cc1,4,.,-7,94*,-19,73*
Cc1ccc(NC(=O)N(Cc2cccnc2)Cc2ccco2)cc1C,-6,0,16,-11,0,67*
O=C(Nc1ccc(OCC(F)(F)C(F)F)c(C(F)(F)F)c1)c1ccc(Cl)cc1,79*,?,68,92*,4,48
CCC(C)(C(=O)Nc1ccccc1C)N(C(=O)CNC(C)=O)c1ccccc1C (centres undefined),-3,-16,9,0,0,-12
CCC(=O)N1CCN(c2nc3ccc(Br)cc3s2)CC1,1,1,26,2,12*,-9
O=C(Nc1nnc(-c2ccccc2)o1)c1nc2ccccc2s1,.,35,-18,92*,0,-13
O=C(NNc1ccc(Cl)cc1)c1cccs1,-8,96*,16,-4,0,.
S=c1[nH]nc(-c2ccco2)n1/N=C/c1cccs1,.,-10,-22,0,58*,-1
O=Cc1c(NCc2ccccc2Cl)c2ccccc2[nH]c1=O,9,-12,3,-2,1,1
SMILES,Beta apoptosis,CSC inhib,PfHsp90 set2,SKKanGAS inh,HIF activator,T cruzi repl
CN(C1CCCCC1)S(=O)(=O)c1ccc2[nH]c(=O)oc2c1,-2,-1,-14,-18,-7,-8
Nc1nc(NCCOCCO)nc(N2CCCCCC2)c1[N+](=O)[O-],-1,-12,1,77*,-1,-2
O=C1CN(/N=C/c2ccc([N+](=O)[O-])o2)C(=O)N1,-10,-9,.,84*,0,?
CC(C)(C)OC(=O)CNC(=O)c1[nH]cnc1C(=O)Nc1ccc(CNC(=O)OC(C)(C)C)cc1,7,33,-4,8,0,22
COc1ccccc1CNc1ccc(N2CCCCC2)cc1,7,-3,36,5,-1,65*
CC(/C=C1\SC(=Nc2cccnc2)NC1=O)=C\c1ccccc1,16,61,10,56*,0,-17
O=C1C=C(c2ccccc2)CC(c2cccs2)C1n1cnc([N+](=O)[O-])c1 (centres undefined),4,.,-32,7,48*,-9
COC(=O)c1cc(NC(=O)/C=C/c2ccc3c(c2)OCO3)cc(C(=O)OC)c1,10,55,-22,24,0,-9
COc1ccc(S[C@@H](CCN2CC[C@H](NC(=O)OCc3ccccc3)CCC2=O)c2ccccc2)cc1,3,82*,5,.,.,.
O=C(NCCc1c[nH]c2ccccc12)C1CCC(Cn2c(=S)[nH]c3ccccc3c2=O)CC1 (centres undefined),11,76*,-36,33,-1,75*
Cn1nc(-c2ccc(Cl)cc2)c2cc(C(=O)NCCN3CCOCC3)sc21,4,47,-14,-4,.,2
Cc1cccc(OCC(=O)Nc2ccc(C(=O)NCc3cccnc3)cc2)c1,113*,47,.,-2,0,19
CCN(CC)S(=O)(=O)c1cnccc1N1CCN(c2cccc(Cl)c2)CC1,.,5,12,1,0,65*
CCN(CC)CCN1c2ccccc2Sc2ccc3ccccc3c21,106*,59,6,1,-1,26
CC(C)Oc1ccc(S(=O)(=O)N2CCCCC2)cc1NC(=O)C1CCC1,-3,-9,4,-8,-2,4
CC(C)Cc1nnc(NC(=O)c2cccc(S(=O)(=O)N3CCN(C)CC3)c2)s1,4,40,.,1,0,60*
CC(C)OC(=O)C(=O)NNc1ccccc1,-3,99*,-1,-8,0,58*
N#Cc1ccccc1S(=O)(=O)N1CCN(C(=O)[C@H](Cc2ccccc2)NC(=O)c2ccco2)CC1,8,.,4,.,.,.
CC1Sc2ccc(S(=O)(=O)N(C)Cc3ccccc3)cc2NC1=O (centres undefined),-1,-19,-19,-4,0,-15
COc1ccc(-c2nn(-c3ccccc3)cc2/C=N/Nc2ccc3ccccc3n2)cc1OC,86*,5,-127,19,0,47
COc1cc(C(=O)O)c2ccccc2n1,-2,13,-17,-1,0,0
Cn1nc([N+](=O)[O-])nc1Oc1ccccc1C(=O)N1CCOCC1,-4,-8,9,6,0,93*
CC(O)CNc1nc2sc3c(c2c(=O)n1CCc1ccccc1)CCCCC3 (centres undefined),5,58,12,13,0,57*

# Assay outcomes from PubChem.
